Assay results published in ChEMBL document CHEMBL3259717, “Synthetic calanolides with bactericidal activity against replicating and nonreplicating Mycobacterium tuberculosis” (J Med Chem, 2014).
In brackets after ≈: the same amount, converted by molar mass.

Key:
[1] = test system: Mycobacterium tuberculosis; assay: Antibacterial activity against non-replicating form of Mycobacterium tuberculosis MC2 6220 assessed as growth inhibition after 3 days by high-throughput screening assay; assay type: functional; conditions: MC2 6220, 72 h
Outline: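 Log-phase mc26220 washed in PBS/tyloxapol, resuspended in Sauton's-based NR medium (butyrate, 0.5 mM NaNO2, pH 5.0) at OD580 0.1. Compound exposure 3 days at 37 °C, 1% O2, 5% CO2. Then R medium added (5-fold dilution), 7 days outgrowth at 20% O2. OD580 read; MIC90 = 90% inhibition vs DMSO.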

[2] = test system: Mycobacterium tuberculosis; assay: Antibacterial activity against replicating form of Mycobacterium tuberculosis MC2 6220 assessed as growth inhibition after 7 days by high-throughput screening assay; assay type: functional; conditions: MC2 6220, 168 h
Outline: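 Attenuated Mtb mc26220 ΔpanCDΔlysA in 7H9 with glycerol, tyloxapol, OADC, casein amino acids, 240 μg/mL L-lysine, 24 μg/mL pantothenate. Mid-log cells diluted to OD580 0.01 in 384-well plates, compound in DMSO, 7 days at 37 °C, 20% O2, 5% CO2. OD580 read; MIC90 = 90% growth inhibition vs DMSO.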

Row | SMILES | MIC90 [1] | MIC90 [2]
1 | CCCc1cc(=O)oc2c(C(=O)CC)c(N3CCOCC3)c3c(c12)OC(C)(C)C=C3 | > 21 µg/mL | > 21 µg/mL
2 | CCCc1cc(=O)oc2c(C(=O)CC)c(N3CCN(Cc4ccc(F)cc4)CC3)c3c(c12)OC(C)(C)C=C3 | 26 µg/mL (≈ 50.1 µM) | > 26 µg/mL
3 | CCCc1cc(=O)oc2c1c1c(c3occc32)C=CC(C)(C)O1 | > 100 µg/mL | > 100 µg/mL
4 | CCCC1CC(=O)Oc2c1c1c(c3oc([N+](=O)[O-])cc23)C=CC(C)(C)O1 (configuration not stated) | > 18 µg/mL | > 18 µg/mL
5 | CCCc1cc(=O)oc2c(C(=O)CC)c(N3CCN(c4ccccn4)CC3)c3c(c12)OC(C)(C)C=C3 | > 24 µg/mL | > 24 µg/mL
6 | CCCc1cc(=O)oc2cc(Nc3ccccc3)c3c(c12)OC(C)(C)C=C3 | > 18 µg/mL | > 18 µg/mL
7 | CCCc1cc(=O)oc2cc(OCCc3cccs3)c3c(c12)OC(C)(C)C=C3 | > 20 µg/mL | > 20 µg/mL
8 | CCCc1cc(=O)oc2cc(N3CCSCC3)c3c(c12)OC(C)(C)C=C3 | > 19 µg/mL | > 19 µg/mL
9 | CCCc1cc(=O)oc2c3c(c4c(c12)OC(C)(C)C=C4)OC(OC(C)=O)C3=O (configuration not stated) | 6 µg/mL (≈ 15.6 µM) | > 100 µg/mL
10 | Cc1cc(=O)oc2cc(NC(=O)c3ccc([N+](=O)[O-])o3)c3c(c12)OC(C)(C)C=C3 | > 20 µg/mL | > 20 µg/mL
11 | CCCc1cc(=O)oc2c(C(=O)CC)c(N(C)C)c3c(c12)OC(C)(C)C=C3 | > 18 µg/mL | > 18 µg/mL
12 | CCCc1cc(=O)oc2c(C(=O)CC)c(N3CCN(c4ccc(OC)cc4)CC3)c3c(c12)OC(C)(C)C=C3 | > 26 µg/mL | > 26 µg/mL
13 | CCCc1cc(=O)oc2cc(OC(=O)c3ccccc3)c3c(c12)OC(C)(C)C=C3 | > 20 µg/mL | > 20 µg/mL
14 | CCCc1cc(=O)oc2cc(NC(=O)c3ccccc3)c3c(c12)OC(C)(C)C=C3 | > 19 µg/mL | > 19 µg/mL
15 | CCCc1cc(=O)oc2cc(N3CCC(O)CC3)c3c(c12)OC(C)(C)C=C3 | > 18 µg/mL | > 18 µg/mL
16 | CCCc1cc(=O)oc2cc(OC3CCN(C(=O)Nc4ccc(F)cc4)CC3)c3c(c12)OC(C)(C)C=C3 | > 24 µg/mL | > 24 µg/mL

Row | SMILES | MIC90 [1] | MIC90 [2]
17 | CCCc1c(F)c(=O)oc2c1c1c(c3oc([N+](=O)[O-])cc32)C=CC(C)(C)O1 | 19 µg/mL (≈ 50.9 µM) | 19 µg/mL (≈ 50.9 µM)
18 | CCCc1cc(=O)oc2c(C(=O)CC)c(N3CCN(c4ccncc4)CC3)c3c(c12)OC(C)(C)C=C3 | > 24 µg/mL | > 24 µg/mL
19 | CCCc1cc(=O)oc2c3c(c4c(c12)OC(C)(C)C=C4)OC(C)(OC(C)=O)C3=O (configuration not stated) | > 20 µg/mL | > 20 µg/mL
20 | CCCc1cc(=O)oc2c3c(c4cc([N+](=O)[O-])oc4c12)OC(C)CC3=O (configuration not stated) | 6 µg/mL (≈ 16.8 µM) | > 50 µg/mL
21 | CCCc1cc(=O)oc2cc(NCc3cccc(F)c3)c3c(c12)OC(C)(C)C=C3 | > 20 µg/mL | > 20 µg/mL
22 | CCCc1cc(=O)oc2c(C(=O)CC)c(N3CCSCC3)c3c(c12)OC(C)(C)C=C3 | > 21 µg/mL | > 21 µg/mL
23 | CCCc1cc(=O)oc2cc(OCC3CC3)c3c(c12)OC(C)(C)C=C3 | > 17 µg/mL | > 17 µg/mL
24 | CCCc1cc(=O)oc2cc(NC(C)=O)c3c(c12)OC(C)(C)C=C3 | > 16 µg/mL | > 16 µg/mL
25 | CCCc1cc(=O)oc2c3c(c4c(c12)OC(C)(C)C=C4)OC(O)C3=O (configuration not stated) | 17 µg/mL (≈ 49.7 µM) | > 17 µg/mL
26 | CCCc1cc(=O)oc2cc(OC(C)=O)c3c(c12)OC(C)(C)C=C3 | > 16 µg/mL | > 16 µg/mL
27 | CCCc1cc(=O)oc2cc(NC(=O)c3cnccn3)c3c(c12)OC(C)(C)C=C3 | > 20 µg/mL | > 20 µg/mL
28 | CCCc1cc(=O)oc2cc(OCc3ccccc3)c3c(c12)OC(C)(C)C=C3 | > 19 µg/mL | > 19 µg/mL
29 | CCCc1cc(=O)oc2cc(NC(=O)Nc3cccc4ccccc34)c3c(c12)OC(C)(C)C=C3 | > 23 µg/mL | > 23 µg/mL
30 | CCCc1cc(=O)oc2cc(OC(=O)/C=C/c3ccccc3)c3c(c12)OC(C)(C)C=C3 | > 21 µg/mL | > 21 µg/mL
31 | CCCc1cc(=O)oc2c1c(-c1ccc(F)cc1)cc1oc([N+](=O)[O-])cc12 | 18 µg/mL (≈ 49 µM) | 0.7 µg/mL (≈ 1.91 µM)
